Experimental findings from ChEMBL document CHEMBL4354843, “Structure-Based Design of a Potent and Selective Covalent Inhibitor for SRC Kinase That Targets a P-Loop Cysteine” (J Med Chem, 2020) are described below.

For assay [1], the target named is Cyclin-dependent kinase 15 (Homo sapiens) (UniProt Q96Q40). Description: Binding affinity to wild-type human full length PFTAIRE2 (M1 to W384 residues) expressed in bacterial expression system assessed as residual binding level at 1 uM by Kinomescan method relative to control. The procedure, abridged: (§1)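 Active-site-directed competition binding panel (KinomeScan) covering 468 kinases. Test agent was screened at 1 μM. The read-out is the remaining kinase signal expressed relative to a DMSO control. Scores above 35%, taken as weak binding, were not reported.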

Assay [2] concerns the target Ephrin type-B receptor 1 (Homo sapiens) (UniProt P54762). Briefly: Binding affinity to wild-type human partial length EPHB1 (P589 to T911 residues) expressed in bacterial expression system assessed as residual binding level at 1 uM by Kinomescan method relative to control.
Assay [3] concerns the target Serine/threonine-protein kinase 24 (Homo sapiens) (UniProt Q9Y6E0). Description: Binding affinity to wild-type human partial length MST3 (A30 to S311 residues) expressed in bacterial expression system assessed as residual binding level at 1 uM by Kinomescan method relative to control.
The subject of assay [4] is Receptor-type tyrosine-protein kinase FLT3 (Homo sapiens), P36888 [K663Q]. Briefly: Binding affinity to human partial length FLT3 K663Q mutant (V592 to Y969 residues) expressed in bacterial expression system assessed as residual binding level at 1 uM by Kinomescan method relative to control. The procedure, abridged:
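KinomeScan active site-directed competition binding panel (468 kinases), compound tested at 1 μM. Result expressed as remaining kinase signal versus DMSO control (percent of control).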

Assay [5] concerns the target Serine/threonine-protein kinase ULK3 (Homo sapiens) (UniProt Q6PHR2). Description: Binding affinity to wild-type human partial length ULK3 (M1 to Q290 residues) expressed in mammalian expression system assessed as residual binding level at 1 uM by Kinomescan method relative to control.
For assay [6], the target named is cGMP-dependent protein kinase 1 (Homo sapiens) (UniProt Q13976). Description: Binding affinity to wild-type human partial length PRKG1 (L339 to F686 residues) expressed in bacterial expression system assessed as residual binding level at 1 uM by Kinomescan method relative to control.
Assay [7] concerns the target 3-phosphoinositide-dependent protein kinase 1 (Homo sapiens) (UniProt O15530). Description: Binding affinity to wild-type human full length PDPK1 (M1 to Q556 residues) expressed in bacterial expression system assessed as residual binding level at 1 uM by Kinomescan method relative to control. The procedure, abridged:
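KinomeScan, an active site-directed competition binding panel of 468 kinases. The test compound was at 1 μM. The readout is remaining kinase binding as a percentage of the DMSO control. Scores above 35% were treated as weak binding and not listed.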

The target of assay [8] is Tyrosine-protein kinase Fes/Fps (Homo sapiens) (UniProt P07332). Briefly: Binding affinity to wild-type human partial length FES (I527 to R822 residues) expressed in bacterial expression system assessed as residual binding level at 1 uM by Kinomescan method relative to control.
Assay [9] has as its target Tyrosine-protein kinase Tec (Homo sapiens) (UniProt P42680). Briefly: Binding affinity to wild-type human partial length TEC (L341 to D620 residues) expressed in bacterial expression system assessed as residual binding level at 1 uM by Kinomescan method relative to control.
Assay [10] concerns the target Mitogen-activated protein kinase kinase kinase 5 (Homo sapiens) (UniProt Q99683). Description: Binding affinity to wild-type human partial length ASK1 (E648 to S964 residues) expressed in bacterial expression system assessed as residual binding level at 1 uM by Kinomescan method relative to control.
The target in assay [11] is Protein kinase C delta type (Homo sapiens) (UniProt Q05655). Briefly: Binding affinity to wild-type human partial length PRKCD (Q328 to D676 residues) expressed in bacterial expression system assessed as residual binding level at 1 uM by Kinomescan method relative to control.
Assay [12] deals with Phosphatidylinositol 4-phosphate 5-kinase type-1 alpha (Homo sapiens) (UniProt Q99755). Briefly: Binding affinity to wild-type human full length PIP5K1A (M1 to H562 residues) expressed in bacterial expression system assessed as residual binding level at 1 uM by Kinomescan method relative to control. The procedure, abridged:
as §1

Assay [13] has as its target Dual specificity protein kinase CLK2 (Homo sapiens) (UniProt P49760). Description: Binding affinity to wild-type human partial length CLK2 (D144 to R498 residues) expressed in bacterial expression system assessed as residual binding level at 1 uM by Kinomescan method relative to control.
Assay [14] addresses Myosin light chain kinase, smooth muscle (Homo sapiens) (UniProt Q15746). Briefly: Binding affinity to wild-type human full length MYLK (M854 to E1845 residues) expressed in mammalian expression system assessed as residual binding level at 1 uM by Kinomescan method relative to control. The procedure, abridged:
as §1

In assay [15] the target is Phosphatidylinositol 4,5-bisphosphate 3-kinase catalytic subunit alpha isoform (Homo sapiens) (UniProt P42336). Briefly: Binding affinity to wild-type human partial length PIK3CA (R108 to N1068 residues) expressed in mammalian expression system assessed as residual binding level at 1 uM by Kinomescan method relative to control.
The target of assay [16] is Serine/threonine-protein kinase Nek7 (Homo sapiens) (UniProt Q8TDX7). Briefly: Binding affinity to wild-type human full length NEK7 (M1 to S302 residues) expressed in bacterial expression system assessed as residual binding level at 1 uM by Kinomescan method relative to control. The procedure, abridged: as §1
Assay [17] concerns the target Mitogen-activated protein kinase kinase kinase kinase 5 (Homo sapiens) (UniProt Q9Y4K4). Description: Binding affinity to wild-type human partial length MAP4K5 (M1 to P297 residues) expressed in bacterial expression system assessed as residual binding level at 1 uM by Kinomescan method relative to control.
In assay [18] the target is Serine/threonine-protein kinase TAO1 (Homo sapiens) (UniProt Q7L7X3). Description: Binding affinity to wild-type human partial length TAOK1 (M1 to A320 residues) expressed in mammalian expression system assessed as residual binding level at 1 uM by Kinomescan method relative to control.
The target in assay [19] is Serine/threonine-protein kinase Nek6 (Homo sapiens) (UniProt Q9HC98). Description: Binding affinity to wild-type human full length NEK6 (M8 to T313 residues) expressed in bacterial expression system assessed as residual binding level at 1 uM by Kinomescan method relative to control. The method, boiled down: as §1
In assay [20] the target is Ephrin type-A receptor 5 (Homo sapiens) (UniProt P54756). Description: Binding affinity to wild-type human partial length EPHA5 (T627 to V930 residues) expressed in bacterial expression system assessed as residual binding level at 1 uM by Kinomescan method relative to control. The procedure, abridged:
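Active-site-directed competition binding panel of 468 kinases (KinomeScan), compound at 1 μM. The read-out is kinase remaining bound, given as a percentage of the DMSO control. […]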

Assay [21] deals with Serine/threonine-protein kinase 3 (Homo sapiens) (UniProt Q13188). Briefly: Binding affinity to wild-type human partial length MST2 (D17 to E318 residues) expressed in bacterial expression system assessed as residual binding level at 1 uM by Kinomescan method relative to control.
In assay [22] the target is Membrane-associated tyrosine- and threonine-specific cdc2-inhibitory kinase (Homo sapiens) (UniProt Q99640). Description: Binding affinity to wild-type human partial length PKMYT1 (A88 to G366 residues) expressed in bacterial expression system assessed as residual binding level at 1 uM by Kinomescan method relative to control.

The structures appear in SMILES notation.

Chain of Cyclin-dependent kinase 15 (Homo sapiens) (Q96Q40 whole entry, the tested form may be a part): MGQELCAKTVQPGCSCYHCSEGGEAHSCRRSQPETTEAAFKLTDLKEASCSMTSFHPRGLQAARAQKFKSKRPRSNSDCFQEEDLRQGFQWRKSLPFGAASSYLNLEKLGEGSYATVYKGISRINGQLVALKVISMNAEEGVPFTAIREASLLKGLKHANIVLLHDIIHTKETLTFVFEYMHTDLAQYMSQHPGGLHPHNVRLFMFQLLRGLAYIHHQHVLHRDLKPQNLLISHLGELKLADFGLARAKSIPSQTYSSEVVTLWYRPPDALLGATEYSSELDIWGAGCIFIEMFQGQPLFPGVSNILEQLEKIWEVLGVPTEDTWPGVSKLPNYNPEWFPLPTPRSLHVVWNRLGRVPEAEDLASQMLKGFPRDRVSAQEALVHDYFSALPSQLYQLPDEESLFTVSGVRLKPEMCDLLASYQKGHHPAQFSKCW
Chain of Membrane-associated tyrosine- and threonine-specific cdc2-inhibitory kinase (Homo sapiens) (Q99640 whole entry, the tested form may be a part): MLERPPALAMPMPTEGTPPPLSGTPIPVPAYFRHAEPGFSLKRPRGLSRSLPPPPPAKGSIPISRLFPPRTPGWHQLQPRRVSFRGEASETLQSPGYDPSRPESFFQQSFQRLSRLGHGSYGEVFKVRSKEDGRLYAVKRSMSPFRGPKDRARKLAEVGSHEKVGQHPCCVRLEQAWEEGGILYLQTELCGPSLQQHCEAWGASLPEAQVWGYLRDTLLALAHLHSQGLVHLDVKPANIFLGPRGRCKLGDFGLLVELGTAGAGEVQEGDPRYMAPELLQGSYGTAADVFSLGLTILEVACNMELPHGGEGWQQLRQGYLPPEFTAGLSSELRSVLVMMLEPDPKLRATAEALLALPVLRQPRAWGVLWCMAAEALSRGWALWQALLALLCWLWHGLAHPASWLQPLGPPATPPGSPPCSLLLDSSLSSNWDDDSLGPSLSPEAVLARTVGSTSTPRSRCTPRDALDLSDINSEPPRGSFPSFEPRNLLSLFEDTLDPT
Chain of Ephrin type-B receptor 1 (Homo sapiens) (P54762 whole entry, the tested form may be a part): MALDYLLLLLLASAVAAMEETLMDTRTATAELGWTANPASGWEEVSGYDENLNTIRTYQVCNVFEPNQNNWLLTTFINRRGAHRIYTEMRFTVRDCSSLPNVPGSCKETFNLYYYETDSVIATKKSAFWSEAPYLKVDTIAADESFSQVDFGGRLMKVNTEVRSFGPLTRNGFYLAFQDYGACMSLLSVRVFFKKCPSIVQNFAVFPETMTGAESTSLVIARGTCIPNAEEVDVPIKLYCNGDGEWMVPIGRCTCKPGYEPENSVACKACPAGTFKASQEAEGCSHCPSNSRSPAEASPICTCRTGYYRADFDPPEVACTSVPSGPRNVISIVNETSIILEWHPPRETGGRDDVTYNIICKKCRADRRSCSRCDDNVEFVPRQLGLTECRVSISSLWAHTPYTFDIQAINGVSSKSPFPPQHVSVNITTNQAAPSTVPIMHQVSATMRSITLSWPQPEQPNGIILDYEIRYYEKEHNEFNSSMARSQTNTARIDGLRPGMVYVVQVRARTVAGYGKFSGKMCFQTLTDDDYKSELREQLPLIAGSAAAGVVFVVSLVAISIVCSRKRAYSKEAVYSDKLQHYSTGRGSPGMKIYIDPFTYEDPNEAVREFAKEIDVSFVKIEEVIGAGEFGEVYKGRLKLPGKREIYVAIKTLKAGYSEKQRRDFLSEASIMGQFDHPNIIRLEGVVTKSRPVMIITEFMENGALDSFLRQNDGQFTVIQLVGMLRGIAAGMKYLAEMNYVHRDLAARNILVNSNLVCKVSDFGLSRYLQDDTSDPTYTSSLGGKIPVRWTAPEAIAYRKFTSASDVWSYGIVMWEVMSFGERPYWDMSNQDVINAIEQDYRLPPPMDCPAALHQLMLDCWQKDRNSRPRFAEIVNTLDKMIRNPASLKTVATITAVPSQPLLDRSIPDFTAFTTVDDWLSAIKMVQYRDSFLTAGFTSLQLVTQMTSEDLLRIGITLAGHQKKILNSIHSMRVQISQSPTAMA
Chain of 3-phosphoinositide-dependent protein kinase 1 (Homo sapiens) (O15530 whole entry, the tested form may be a part): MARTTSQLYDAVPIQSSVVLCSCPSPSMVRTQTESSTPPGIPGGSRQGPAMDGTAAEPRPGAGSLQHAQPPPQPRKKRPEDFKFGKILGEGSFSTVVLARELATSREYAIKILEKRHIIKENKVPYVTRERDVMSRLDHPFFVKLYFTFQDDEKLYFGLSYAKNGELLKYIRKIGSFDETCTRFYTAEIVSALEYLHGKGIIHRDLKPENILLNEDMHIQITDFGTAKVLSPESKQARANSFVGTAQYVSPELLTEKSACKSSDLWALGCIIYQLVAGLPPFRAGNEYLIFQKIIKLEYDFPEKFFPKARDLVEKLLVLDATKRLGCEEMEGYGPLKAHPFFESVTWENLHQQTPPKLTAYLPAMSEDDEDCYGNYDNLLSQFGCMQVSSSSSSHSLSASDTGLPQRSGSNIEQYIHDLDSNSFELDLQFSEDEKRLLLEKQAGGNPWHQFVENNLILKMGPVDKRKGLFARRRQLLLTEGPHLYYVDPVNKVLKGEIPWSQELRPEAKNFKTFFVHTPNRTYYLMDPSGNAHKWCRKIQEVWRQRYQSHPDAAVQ
Chain of cGMP-dependent protein kinase 1 (Homo sapiens) (Q13976 whole entry, the tested form may be a part): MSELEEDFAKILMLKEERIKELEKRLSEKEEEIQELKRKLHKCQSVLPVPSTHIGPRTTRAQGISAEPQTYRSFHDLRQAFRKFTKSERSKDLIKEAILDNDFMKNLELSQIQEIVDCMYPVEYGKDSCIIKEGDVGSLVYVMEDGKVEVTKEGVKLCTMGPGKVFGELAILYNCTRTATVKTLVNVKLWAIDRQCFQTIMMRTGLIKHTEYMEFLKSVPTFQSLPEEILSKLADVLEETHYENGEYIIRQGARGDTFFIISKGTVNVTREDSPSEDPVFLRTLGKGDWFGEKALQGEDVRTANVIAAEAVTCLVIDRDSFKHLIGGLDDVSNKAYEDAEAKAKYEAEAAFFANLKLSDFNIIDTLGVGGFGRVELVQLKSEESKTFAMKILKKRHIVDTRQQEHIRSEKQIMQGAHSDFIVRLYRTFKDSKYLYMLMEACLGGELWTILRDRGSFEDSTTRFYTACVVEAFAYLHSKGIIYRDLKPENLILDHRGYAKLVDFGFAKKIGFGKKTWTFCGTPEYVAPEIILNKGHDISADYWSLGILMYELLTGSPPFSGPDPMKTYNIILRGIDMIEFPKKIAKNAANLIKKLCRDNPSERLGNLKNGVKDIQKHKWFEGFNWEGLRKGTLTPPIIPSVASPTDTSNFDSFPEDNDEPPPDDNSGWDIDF
Chain of Serine/threonine-protein kinase 3 (Homo sapiens) (Q13188 whole entry, the tested form may be a part): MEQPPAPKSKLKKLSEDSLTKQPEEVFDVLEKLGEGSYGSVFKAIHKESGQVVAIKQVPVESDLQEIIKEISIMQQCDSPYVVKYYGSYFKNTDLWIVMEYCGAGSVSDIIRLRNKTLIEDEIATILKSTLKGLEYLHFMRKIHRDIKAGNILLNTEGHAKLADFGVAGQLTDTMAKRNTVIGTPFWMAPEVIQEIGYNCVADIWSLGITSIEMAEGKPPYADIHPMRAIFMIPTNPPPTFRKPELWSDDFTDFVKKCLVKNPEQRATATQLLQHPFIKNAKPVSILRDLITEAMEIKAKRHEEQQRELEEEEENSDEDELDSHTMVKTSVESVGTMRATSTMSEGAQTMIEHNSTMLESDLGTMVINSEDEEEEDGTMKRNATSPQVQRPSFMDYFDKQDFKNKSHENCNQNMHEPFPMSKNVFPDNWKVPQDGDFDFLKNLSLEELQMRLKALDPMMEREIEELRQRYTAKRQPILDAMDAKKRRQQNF
Chain of Serine/threonine-protein kinase TAO1 (Homo sapiens) (Q7L7X3 whole entry, the tested form may be a part): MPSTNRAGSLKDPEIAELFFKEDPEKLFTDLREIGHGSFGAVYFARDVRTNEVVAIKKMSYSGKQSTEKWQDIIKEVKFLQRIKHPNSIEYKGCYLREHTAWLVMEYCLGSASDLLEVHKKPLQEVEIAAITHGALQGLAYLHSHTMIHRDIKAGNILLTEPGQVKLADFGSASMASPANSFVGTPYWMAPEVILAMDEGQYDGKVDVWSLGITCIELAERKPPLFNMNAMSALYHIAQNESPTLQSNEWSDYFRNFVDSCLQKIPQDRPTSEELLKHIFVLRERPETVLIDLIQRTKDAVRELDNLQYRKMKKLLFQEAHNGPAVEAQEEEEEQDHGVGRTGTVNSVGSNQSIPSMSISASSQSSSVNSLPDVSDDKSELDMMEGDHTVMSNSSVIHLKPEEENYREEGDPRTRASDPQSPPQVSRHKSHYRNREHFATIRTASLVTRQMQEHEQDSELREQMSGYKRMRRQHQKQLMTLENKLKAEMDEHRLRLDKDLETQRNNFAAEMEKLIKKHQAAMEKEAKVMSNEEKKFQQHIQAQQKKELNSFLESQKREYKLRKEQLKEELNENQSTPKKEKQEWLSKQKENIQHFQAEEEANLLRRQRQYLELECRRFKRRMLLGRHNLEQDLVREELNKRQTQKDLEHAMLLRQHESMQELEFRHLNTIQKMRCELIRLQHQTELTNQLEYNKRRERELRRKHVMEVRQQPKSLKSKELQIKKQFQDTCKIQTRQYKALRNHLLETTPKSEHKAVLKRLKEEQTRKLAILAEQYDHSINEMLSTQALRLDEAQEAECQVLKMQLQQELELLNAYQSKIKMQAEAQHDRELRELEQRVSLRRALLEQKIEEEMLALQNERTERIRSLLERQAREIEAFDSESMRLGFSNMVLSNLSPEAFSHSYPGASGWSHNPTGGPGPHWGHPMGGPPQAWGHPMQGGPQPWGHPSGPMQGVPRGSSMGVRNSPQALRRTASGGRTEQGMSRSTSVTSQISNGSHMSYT
Chain of Serine/threonine-protein kinase Nek7 (Homo sapiens) (Q8TDX7 whole entry, looked up, the tested form may be a part): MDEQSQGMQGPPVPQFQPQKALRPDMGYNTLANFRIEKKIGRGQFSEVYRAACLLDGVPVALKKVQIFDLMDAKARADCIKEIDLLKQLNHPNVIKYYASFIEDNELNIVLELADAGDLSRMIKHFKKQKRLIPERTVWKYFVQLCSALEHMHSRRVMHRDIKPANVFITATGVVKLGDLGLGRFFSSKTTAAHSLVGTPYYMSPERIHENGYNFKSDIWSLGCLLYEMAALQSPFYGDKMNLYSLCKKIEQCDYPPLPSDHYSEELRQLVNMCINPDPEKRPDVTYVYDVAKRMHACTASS

As to `C=CC(=O)Nc1ccccc1Nc1nc(Nc2ccc(N3CCN(C)CC3)cc2)ncc1C(=O)Nc1c(C)cccc1Cl`, the Activity stood at 100% in assay [1]; 66% in assay [2]; 100% in assay [3]; 100% in [4]; 100% in assay [5]; 100% in assay [6]. Besides, the Activity was 93% in [7]; 100% in [8]; 95% in assay [9]; 100% in [10]; 100% in assay [11]; 100% in assay [12]. The Activity in [13], in assay [14], in assay [15], in [16], in assay [17] and in assay [18] was 100% each time. Also, the Activity is 100% in assay [19], 78% in assay [20], 100% in assay [21] and 100% in assay [22].
